ChEMBL document CHEMBL3797150, “Lupeol Isolated from Sorbus commixta Suppresses 1α,25-(OH)2D3-Mediated Osteoclast Differentiation and Bone Loss in Vitro and in Vivo” (J Nat Prod, 2016)
The source made the active and inactive calls. The rule behind the calls is not given here.

Assays:
[1] = test system: Calvarial osteoblast; assay: Inhibition of 1alpha,25-(OH)2D3-induced osteoclasts differentiation in mouse calvarial osteoblasts cocultured with mouse bone marrow macrophages incubated for 6 days by TRAP staining based microscopy; type: functional, cell-based
Method in brief: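 Bone marrow cells (1 × 10^7) cocultured 6 days with calvarial osteoblasts (1 × 10^6) in α-MEM with 10% FBS and 0.1 μM 1α,25-(OH)2D3. Cells fixed in formaldehyde and ethanol–acetone, then TRAP-stained; TRAP-positive cells with three or more nuclei counted as osteoclasts.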

[2] = Cytotoxicity against mouse calvarial osteoblasts assessed as cell viability at 1 to 20 uM after 2 to 4 days by MTT assay; type: cell-based; conditions: calvarial osteoblast
Method in brief: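 Primary calvarial osteoblasts from 1–2-day-old newborn mice (serial collagenase/dispase digests, fractions 2–5) exposed to 1, 5, 10, 20 μM for 2 days, or kept for at least 4 days with medium changed every 2–3 days; viability by MTT. Mean ± SD of three independent experiments.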

[3] = Downregulation of 1alpha,25-(OH)2D3-induced RANKL mRNA expression in mouse calvarial osteoblasts at 5 and 10 uM after 24 hrs by RT-PCR method; type: functional, cell-based; conditions: Calvarial osteoblast
Method in brief: (§1)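 Calvarial osteoblasts from newborn mice grown 24 h in α-MEM with 10% FBS and 0.1 μM 1α,25-(OH)2D3, with or without compound. Total RNA reverse-transcribed, then PCR for RANKL (587 bp), OPG (720 bp), M-CSF (516 bp) and GAPDH (452 bp) as control. Products run on 2% agarose with ethidium bromide; three independent experiments.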

[4] = test system: Calvarial osteoblast; assay: Effect on 1alpha,25-(OH)2D3-induced OPG mRNA expression in mouse calvarial osteoblasts at 5 and 10 uM after 24 hrs by RT-PCR method; type: functional, cell-based; method in brief: as §1
[5] = test system: Calvarial osteoblast; assay: Effect on 1alpha,25-(OH)2D3-induced M-CSF mRNA expression in mouse calvarial osteoblasts at 5 and 10 uM after 24 hrs by RT-PCR method; type: functional, cell-based; method in brief: as §1
[6] = test system: Osteoclast; assay: Induction of disruption of 1alpha,25-(OH)2D3/PGE2-induced F-actin ring formation in mouse osteoclasts obtained from coculturing mouse calvarial osteoblasts with mouse bone marrow macrophages at 20 uM after 48 hrs by Alexa Fluor 488-conjugated phalloidin staining based fluorescence microscopy; type: functional, cell-based
Method in brief: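 Bone marrow cells and calvarial osteoblasts cocultured 6–7 days on collagen with 0.1 μM 1α,25-(OH)2D3 or 10 μM PGE2; mature osteoclasts released with 0.2% collagenase (37 °C, 30 min). Treated 48 h, fixed in paraformaldehyde, F-actin rings stained with Alexa Fluor 488-phalloidin and viewed by fluorescence microscopy at 100×.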

[7] = test system: Osteoclast; assay: Inhibition of bone resorption in mouse osteoclasts obtained from coculturing mouse calvarial osteoblasts with mouse bone marrow macrophages assessed as inhibition of pit formation at 20 uM after 48 hrs by Mayer's hematoxylin staining based light microscopy; type: functional, cell-based
Method in brief: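 Mature osteoclasts from collagen-gel cocultures (0.1 μM 1α,25-(OH)2D3 or 10 μM PGE2; collagenase release) replated on dentin slices with compound for 48 h. Cells removed, slices stained with Mayer's hematoxylin, pits counted per slice by light microscopy at 100×; three independent experiments.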

[8] = Downregulation of RANKL-induced ERK phosphorylation in mouse bone marrow macrophages after 15 mins by Western blot analysis in presence of M-CSF
Method in brief: (§2)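 Bone marrow macrophages from tibiae of 4–6-week ICR males, taken as cells adherent after 16–20 h in 50 ng/mL M-CSF. Treated with compound plus RANKL for 15 min, then lysed; phospho and total ERK, JNK and p38 detected by Western blot with ECL.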

[9] = Downregulation of RANKL-induced JNK phosphorylation in mouse bone marrow macrophages after 15 mins by Western blot analysis in presence of M-CSF; method in brief: as §2
[10] = Downregulation of RANKL-induced p38 MAPK phosphorylation in mouse bone marrow macrophages after 15 mins by Western blot analysis in presence of M-CSF; method in brief: as §2
[11] = biological target: T1, NF-kappa-B inhibitor alpha (Mus musculus) (UniProt Q9Z1E3); assay: Downregulation of RANKL-induced IkappaB alpha phosphorylation in mouse bone marrow macrophages at 5 to 20 uM after 30 mins by Western blot analysis in presence of M-CSF
T1 sequence (whole entry): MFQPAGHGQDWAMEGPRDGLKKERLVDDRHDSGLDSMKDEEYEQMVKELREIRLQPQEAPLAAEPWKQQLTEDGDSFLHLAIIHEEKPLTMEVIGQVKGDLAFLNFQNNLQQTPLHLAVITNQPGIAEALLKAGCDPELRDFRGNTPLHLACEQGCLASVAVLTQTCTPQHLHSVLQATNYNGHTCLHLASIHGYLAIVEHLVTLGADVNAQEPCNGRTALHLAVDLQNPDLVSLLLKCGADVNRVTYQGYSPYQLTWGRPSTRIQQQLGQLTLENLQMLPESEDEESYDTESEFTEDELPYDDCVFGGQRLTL

[12] = biological target: Transcription factor p65 (Mus musculus) (UniProt Q04207); assay: Downregulation of RANKL-induced p65 phosphorylation in mouse bone marrow macrophages at 5 to 20 uM after 30 mins by Western blot analysis in presence of M-CSF
[13] = Downregulation of RANKL-induced c-fos levels in mouse bone marrow macrophages at 5 to 20 uM after 24 hrs by Western blot analysis in presence of M-CSF; type: functional, cell-based; conditions: Macrophage
Method in brief: (§3)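 Bone marrow macrophages made with 50 ng/mL M-CSF, exposed to compound and RANKL for 24 h; c-Fos and NFATc1 protein by Western blot, β-actin as loading control, ECL detection.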

[14] = Downregulation of RANKL-induced NFATc1 levels in mouse bone marrow macrophages at 5 to 20 uM after 24 hrs by Western blot analysis in presence of M-CSF; type: functional, cell-based; conditions: Macrophage; method in brief: as §3
[15] = organism: Mus musculus; assay: Decrease in 1alpha,25-(OH)2D3-induced RANKL levels in hypercalcemic C57BL/6 mouse serum at […] […] by ELISA method; type: functional, organism-based
Method in brief: (§4)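 C57BL/6 males, 6 weeks old, groups of five; 1α,25-(OH)2D3 given subcutaneously on three consecutive days, then PBS or compound at 25 or 100 μg/kg/day for 3 days; sacrifice on day 8. Serum calcium and phosphate by colorimetric kits, RANKL by ELISA; mean ± SD, Student's t test.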

[16] = organism: Mus musculus; assay: Decrease in 1alpha,25-(OH)2D3-induced calcium levels in hypercalcemic C57BL/6 mouse serum at […] for […]; type: functional, organism-based; method in brief: as §4
[17] = organism: Mus musculus; assay: Decrease in 1alpha,25-(OH)2D3-induced phosphate levels in hypercalcemic C57BL/6 mouse serum at […]/day […]; type: functional, organism-based; method in brief: as §4
[18] = test system: Mus musculus; assay: Decrease in 1alpha,25-(OH)2D3-induced OPG levels in hypercalcemic C57BL/6 mouse serum at 5 to 100 ug/kg/day for 5 days; type: functional, organism-based
[19] = biological target: Transcription factor p65 (Mus musculus) (UniProt Q04207); assay: Downregulation of RANKL-induced p65 nuclear translocation in mouse bone marrow macrophages at 5 to 20 uM after 30 mins by Western blot analysis in presence of M-CSF
[20] = test system: primary calvarial osteoblasts (Mus musculus); assay: Induction of primary calvarial osteoblasts differentiation assessed as […] in alkaline phosphatase activity using p-nitrophenyl phosphate as substrate at 10 to 20 uM after 4 days
[21] = test system: primary calvarial osteoblasts (Mus musculus); assay: Induction of primary calvarial osteoblasts differentiation assessed as alkaline phosphatase activity at 1 to 20 uM using p-nitrophenyl phosphate as substrate after 7 to 14 days in presence of 1alpha,25-(OH)2D3

Sequence of Transcription factor p65 (Mus musculus) (Q04207 whole entry): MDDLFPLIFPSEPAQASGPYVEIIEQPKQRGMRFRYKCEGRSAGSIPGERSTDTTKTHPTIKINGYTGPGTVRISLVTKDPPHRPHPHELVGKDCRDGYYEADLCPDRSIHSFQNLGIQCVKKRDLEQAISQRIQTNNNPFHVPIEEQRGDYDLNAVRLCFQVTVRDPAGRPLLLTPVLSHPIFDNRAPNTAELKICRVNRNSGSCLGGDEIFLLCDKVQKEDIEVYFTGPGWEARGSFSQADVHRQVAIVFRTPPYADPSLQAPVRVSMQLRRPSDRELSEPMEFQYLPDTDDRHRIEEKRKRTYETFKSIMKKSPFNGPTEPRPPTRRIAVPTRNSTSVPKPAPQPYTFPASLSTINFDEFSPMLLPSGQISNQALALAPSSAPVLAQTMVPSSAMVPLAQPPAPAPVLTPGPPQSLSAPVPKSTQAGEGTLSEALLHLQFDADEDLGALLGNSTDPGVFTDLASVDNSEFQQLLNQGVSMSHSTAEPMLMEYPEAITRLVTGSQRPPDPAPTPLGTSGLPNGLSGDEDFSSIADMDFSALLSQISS

- inhibition [8]: Dose-dependent effect
- inhibition [9]: inactive
- inhibition [10]: Dose-dependent effect
- Activity [11]: Active
- Activity [12]: Active
- inhibition [19]: Active
Structure (SMILES): C=C(C)[C@@H]1CC[C@]2(C)CC[C@]3(C)[C@H](CC[C@@H]4[C@@]5(C)CC[C@H](O)C(C)(C)[C@@H]5CC[C@]43C)[C@@H]12 [LUPEOL]
- inhibition [1]: Active
- Activity [2]: Non-toxic
- Activity [3]: Active
- Activity [4]: inactive
- Activity [5]: inactive
- Activity [6]: Active
- inhibition [7]: Active
- Activity [13]: Active
- Activity [14]: Active
- Activity [15]: Active
- Activity [16]: inactive
- Activity [17]: inactive
- Activity [18]: inactive
- Activity [20]: Active
- Activity [21]: inactive
